For five compounds, MIC results are on record in ChEMBL document CHEMBL3045036, “Chemical composition, plant genetic differences, and antifungal activity of the essential oil of Helichrysum italicum G. Don ssp. microphyllum (Willd) Nym” (2003).

Holding throughout (type): functional
Assay [1] relates to Phytophthora capsici. Kind of assay: Fungicidal activity against Phytophthora capsici. The procedure, abridged: (§1)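 Broth microdilution MIC. Essential oil stock of 1 mg/mL was made in sterile broth with 50% ethanol, then serially diluted in 100 µL potato dextrose broth per well. Each well received 1 µL fungal suspension (~1 × 10^5 cells). Incubation matched the paper-disc test: several days at 24 °C. Growth and medium sterility were checked for each strain.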

For assay [2], the system named is Globisporangium ultimum. Kind of assay: Fungicidal activity against Pythium ultimum. The procedure, abridged:
as §1

Assay [3] has as its system Pyricularia oryzae. Description: Fungicidal activity against Magnaporthe oryzae. In a few lines: as §1
In assay [4] the test system is Botrytis cinerea. Kind of assay: Fungicidal activity against Botryotinia fuckeliana. In a few lines: as §1
The subject of assay [5] is Athelia rolfsii. Kind of assay: Fungicidal activity against Athelia rolfsii. As to conditions: Agroathelia rolfsii. The procedure, abridged:
as §1

Assay [6] concerns Helminthosporium. Description: Fungicidal activity against Helminthosporium oryzae. The procedure, abridged: as §1
The test system of assay [7] is Cercospora beticola. Description: Fungicidal activity against Cercospora beticola. The procedure, abridged:
as §1

Assay [8] relates to Zymoseptoria tritici. Description: Fungicidal activity against Zymoseptoria tritici. The procedure, abridged: as §1
The subject of assay [9] is Rhizoctonia solani. Description: Fungicidal activity against Rhizoctonia solani. The procedure, abridged:
as §1

Assay [10] concerns Fusarium graminearum. Kind of assay: Fungicidal activity against Fusarium graminearum. The procedure, abridged:
as §1

Assay [11] deals with Fusarium oxysporum f. sp. lycopersici. Kind of assay: Fungicidal activity against Fusarium oxysporum f. sp. Lycopersici. The procedure, abridged:
as §1

Values after ≈ are worked out from the molar mass of the structure shown.

By MIC is commonly meant the smallest concentration in the dilution series that meets the test's criterion for growth inhibition. Lower therefore signals inhibition by little substance. On to `COCC(=O)N(c1c(C)cccc1C)C(C)C(=O)OC` (stereo unspecified) [METALAXYL], for which the figures for the minimum inhibitory concentration (MIC) in assay [1] and in [2] were 1.5 µg/mL (≈ 5.37 µM) and 0.6 µg/mL (≈ 2.15 µM), respectively.
The compound `CO/N=C(\C(=O)OC)c1ccccc1COc1ccccc1C` [KRESOXYM-METHYL] registered a minimum inhibitory concentration (MIC) in assay [3] of 1.5 µg/mL (≈ 4.79 µM).
`CCOC(=O)C1(C)OC(=O)N(c2cc(Cl)cc(Cl)c2)C1=O` (stereo unspecified) [CHLOZOLINATE] showed a minimal inhibitory concentration (MIC) in assay [4] of 3.1 µg/mL (≈ 9.33 µM).
Turning to `FC(F)C(F)(F)OCC(Cn1cncn1)c1ccc(Cl)cc1Cl` (stereo unspecified) [TETRACONAZOLE], the MIC worked out at 25 µg/mL (≈ 67.2 µM) in [5], 0.1 µg/mL (≈ 0.269 µM) in [6] and 1.5 µg/mL (≈ 4.03 µM) in [7].
In the case of `CCCCNC(=O)n1c(NC(=O)OC)nc2ccccc21` [BENOMYL], the MIC in assay [8] was found to be 0.6 µg/mL (≈ 2.07 µM); in assay [9], 6.2 µg/mL (≈ 21.4 µM); in assay [10], 0.6 µg/mL (≈ 2.07 µM); in [11], 1.5 µg/mL (≈ 5.17 µM).
